Among the data in ChEMBL document CHEMBL1150387, “Development and experimental validation of a docking strategy for the generation of kinase-targeted libraries” (J Med Chem, 2008) are inhibition values, retold here.

Experiment [1] is described as follows: Inhibition of AMPKalpha at 10 uM by HTRF assay relative to control. The essentials:
(§1)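 HTRF kinase assay, one panel of kinases. Inhibitor stock 50 µM in 100% DMSO; tested at 10 µM. ATP and substrate at final levels near Km. Final buffer: 50 mM Hepes/NaOH pH 7.4, 40 µM Na3VO4, 0.005% Tween-20, 1 mM DTT, MnCl2 or MgCl2 at kinase-dependent levels. Started by adding ATP/substrate. Reaction run at room temperature, time varied by kinase. Detection mix in 50 mM Hepes pH 7.4, 0.1% BSA, 150 mM KF, incubated ≥1 h at room temperature. Activity expressed as % of uninhibited control; n=2.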
On the technique in general: In TR-FRET formats the signal depends on donor and acceptor labels being close together.

Experiment [2] concerns the target Ribosomal protein S6 kinase alpha-3 (Homo sapiens) (UniProt P51812). The experiment in a line: Inhibition of RSK2 at 10 uM by HTRF assay relative to control. The essentials: as §1
Experiment [3] has as its target Protein kinase C alpha type (Homo sapiens) (UniProt P17252). Put plainly: Inhibition of PKCalpha at 10 uM by HTRF assay relative to control. The essentials:
as §1

For experiment [4], the target named is T1, Inhibitor of nuclear factor kappa-B kinase subunit beta (Homo sapiens) (UniProt O14920).
T1 sequence (whole entry): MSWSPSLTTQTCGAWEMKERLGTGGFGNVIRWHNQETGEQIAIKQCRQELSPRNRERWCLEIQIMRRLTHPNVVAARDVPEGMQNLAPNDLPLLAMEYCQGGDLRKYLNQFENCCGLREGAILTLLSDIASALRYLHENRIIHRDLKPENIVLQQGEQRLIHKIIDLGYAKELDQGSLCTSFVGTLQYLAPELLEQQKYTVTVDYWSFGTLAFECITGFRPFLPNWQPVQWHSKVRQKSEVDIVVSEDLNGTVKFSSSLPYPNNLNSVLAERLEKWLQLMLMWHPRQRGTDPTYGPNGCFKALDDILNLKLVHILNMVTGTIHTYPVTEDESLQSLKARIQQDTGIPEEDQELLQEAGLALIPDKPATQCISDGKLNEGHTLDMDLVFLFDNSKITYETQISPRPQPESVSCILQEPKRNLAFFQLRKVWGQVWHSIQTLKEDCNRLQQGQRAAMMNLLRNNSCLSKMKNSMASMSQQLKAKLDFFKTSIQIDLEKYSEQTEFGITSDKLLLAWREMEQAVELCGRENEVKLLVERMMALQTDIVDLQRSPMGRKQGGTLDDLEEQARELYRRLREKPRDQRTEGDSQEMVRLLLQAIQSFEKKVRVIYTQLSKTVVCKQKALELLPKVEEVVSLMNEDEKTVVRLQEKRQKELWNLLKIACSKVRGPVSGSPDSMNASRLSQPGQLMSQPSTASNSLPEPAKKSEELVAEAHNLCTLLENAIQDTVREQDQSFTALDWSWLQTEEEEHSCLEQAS
The experiment in a line: Inhibition of IKK-beta at 10 uM by HTRF assay relative to control. Put shortly: as §1

The target in experiment [5] is Ribosomal protein S6 kinase beta-1 (Homo sapiens) (UniProt P23443). Put plainly: Inhibition of p70S6K at 10 uM by HTRF assay relative to control. The essentials: as §1
Chain of Ribosomal protein S6 kinase beta-1 (Homo sapiens) (P23443 whole entry, looked up): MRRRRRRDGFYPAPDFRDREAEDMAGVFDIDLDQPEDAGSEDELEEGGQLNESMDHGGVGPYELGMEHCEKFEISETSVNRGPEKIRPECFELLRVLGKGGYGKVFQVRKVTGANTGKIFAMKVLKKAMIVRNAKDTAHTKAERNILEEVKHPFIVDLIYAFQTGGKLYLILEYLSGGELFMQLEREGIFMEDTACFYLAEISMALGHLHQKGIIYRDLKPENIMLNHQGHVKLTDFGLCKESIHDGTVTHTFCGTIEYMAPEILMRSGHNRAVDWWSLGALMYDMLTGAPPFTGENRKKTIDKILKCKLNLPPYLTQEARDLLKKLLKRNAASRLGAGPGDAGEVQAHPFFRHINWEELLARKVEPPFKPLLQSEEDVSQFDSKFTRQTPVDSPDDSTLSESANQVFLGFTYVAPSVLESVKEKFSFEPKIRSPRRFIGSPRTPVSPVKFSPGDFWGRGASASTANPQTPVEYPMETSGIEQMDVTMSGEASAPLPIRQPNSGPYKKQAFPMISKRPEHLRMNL
For experiment [6], the target named is High affinity nerve growth factor receptor (Homo sapiens) (UniProt P04629). The experiment in a line: Inhibition of TrkA at 10 uM by HTRF assay relative to control. Put shortly: as §1
In experiment [7] the target is Insulin-like growth factor 1 receptor (Homo sapiens) (UniProt P08069). The experiment in a line: Inhibition of IGF1R at 10 uM by HTRF assay relative to control. Put shortly: as §1
Experiment [8] addresses Calcium/calmodulin-dependent protein kinase type II subunit alpha (Homo sapiens) (UniProt Q9UQM7). The experiment in a line: Inhibition of CaMK2alpha at 10 uM by HTRF assay relative to control. Put shortly:
as §1

The target of experiment [9] is Protein kinase C gamma type (Homo sapiens) (UniProt P05129). Put plainly: Inhibition of PKCgamma at 10 uM by HTRF assay relative to control. Put shortly: as §1
Experiment [10] addresses MAP kinase-activated protein kinase 2 (Homo sapiens) (UniProt P49137). Put plainly: Inhibition of MAPKAPK2 at 10 uM by HTRF assay relative to control. Put shortly:
as §1

Experiment [11] has as its target Mitogen-activated protein kinase 8 (Homo sapiens) (UniProt P45983). The experiment in a line: Inhibition of JNK1 at 10 uM by HTRF assay relative to control. Put shortly:
as §1

Experiment [12] has as its target 3-phosphoinositide-dependent protein kinase 1 (Homo sapiens) (UniProt O15530). The experiment in a line: Inhibition of PDK1 at 10 uM by HTRF assay relative to control.
For experiment [13], the target named is Rho-associated protein kinase 2 (Homo sapiens) (UniProt O75116). The experiment in a line: Inhibition of ROCK2 at 10 uM by HTRF assay relative to control. Put shortly:
as §1

In experiment [14] the target is Serine/threonine-protein kinase Chk2 (Homo sapiens) (UniProt O96017). Put plainly: Inhibition of CHK2 at 10 uM by HTRF assay relative to control. The essentials: as §1
Chain of Serine/threonine-protein kinase Chk2 (Homo sapiens) (O96017 whole entry): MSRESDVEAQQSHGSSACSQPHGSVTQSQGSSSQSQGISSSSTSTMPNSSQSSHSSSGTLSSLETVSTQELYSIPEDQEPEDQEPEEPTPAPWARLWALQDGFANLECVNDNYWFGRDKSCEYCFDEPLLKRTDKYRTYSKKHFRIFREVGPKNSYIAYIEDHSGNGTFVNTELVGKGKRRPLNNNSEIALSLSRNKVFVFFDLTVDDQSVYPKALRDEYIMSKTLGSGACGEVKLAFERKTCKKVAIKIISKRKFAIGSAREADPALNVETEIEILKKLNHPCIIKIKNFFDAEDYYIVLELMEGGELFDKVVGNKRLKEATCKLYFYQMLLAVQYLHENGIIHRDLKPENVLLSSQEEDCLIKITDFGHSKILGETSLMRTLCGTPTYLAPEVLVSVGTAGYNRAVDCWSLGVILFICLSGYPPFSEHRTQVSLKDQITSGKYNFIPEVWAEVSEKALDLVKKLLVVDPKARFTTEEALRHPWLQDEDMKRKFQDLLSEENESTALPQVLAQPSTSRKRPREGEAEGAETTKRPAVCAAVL
The target in experiment [15] is Cyclin-dependent kinase 1 (Homo sapiens) (UniProt P06493). Put plainly: Inhibition of CDK1 at 10 uM by HTRF assay relative to control. Put shortly: as §1
The target of experiment [16] is Platelet-derived growth factor receptor beta (Homo sapiens) (UniProt P09619). Put plainly: Inhibition of PDGFRbeta at 10 uM by HTRF assay relative to control. Put shortly:
as §1

Experiment [17] has as its target Fibroblast growth factor receptor 1 (Homo sapiens) (UniProt P11362). Put plainly: Inhibition of FGFR1 at 10 uM by HTRF assay relative to control. The essentials:
as §1

Experiment [18] has as its target Tyrosine-protein kinase Fes/Fps (Homo sapiens) (UniProt P07332). Put plainly: Inhibition of FES at 10 uM by HTRF assay relative to control. The essentials: as §1
The target of experiment [19] is T2, Serine/threonine-protein kinase Chk1 (Homo sapiens) (UniProt O14757).
T2 sequence (whole entry): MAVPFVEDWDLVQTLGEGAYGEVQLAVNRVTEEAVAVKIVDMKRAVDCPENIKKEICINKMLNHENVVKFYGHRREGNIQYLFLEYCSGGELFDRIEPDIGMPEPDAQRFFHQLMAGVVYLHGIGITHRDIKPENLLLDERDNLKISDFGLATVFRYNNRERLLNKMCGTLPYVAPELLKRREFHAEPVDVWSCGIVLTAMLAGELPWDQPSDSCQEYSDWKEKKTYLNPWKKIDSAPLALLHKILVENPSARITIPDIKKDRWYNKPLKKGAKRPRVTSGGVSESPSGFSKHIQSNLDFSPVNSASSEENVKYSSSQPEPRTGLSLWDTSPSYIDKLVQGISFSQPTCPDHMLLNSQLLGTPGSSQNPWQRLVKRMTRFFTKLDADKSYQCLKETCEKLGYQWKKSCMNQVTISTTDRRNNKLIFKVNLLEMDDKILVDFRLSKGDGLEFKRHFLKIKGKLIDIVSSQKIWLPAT
Put plainly: Inhibition of CHK1 at 10 uM by HTRF assay relative to control. Put shortly: as §1

Experiment [20] addresses Tyrosine-protein kinase Lck (Homo sapiens) (UniProt P06239). The experiment in a line: Inhibition of Lck at 10 uM by HTRF assay relative to control. The essentials: as §1

Chain of Ribosomal protein S6 kinase alpha-3 (Homo sapiens) (P51812 whole entry): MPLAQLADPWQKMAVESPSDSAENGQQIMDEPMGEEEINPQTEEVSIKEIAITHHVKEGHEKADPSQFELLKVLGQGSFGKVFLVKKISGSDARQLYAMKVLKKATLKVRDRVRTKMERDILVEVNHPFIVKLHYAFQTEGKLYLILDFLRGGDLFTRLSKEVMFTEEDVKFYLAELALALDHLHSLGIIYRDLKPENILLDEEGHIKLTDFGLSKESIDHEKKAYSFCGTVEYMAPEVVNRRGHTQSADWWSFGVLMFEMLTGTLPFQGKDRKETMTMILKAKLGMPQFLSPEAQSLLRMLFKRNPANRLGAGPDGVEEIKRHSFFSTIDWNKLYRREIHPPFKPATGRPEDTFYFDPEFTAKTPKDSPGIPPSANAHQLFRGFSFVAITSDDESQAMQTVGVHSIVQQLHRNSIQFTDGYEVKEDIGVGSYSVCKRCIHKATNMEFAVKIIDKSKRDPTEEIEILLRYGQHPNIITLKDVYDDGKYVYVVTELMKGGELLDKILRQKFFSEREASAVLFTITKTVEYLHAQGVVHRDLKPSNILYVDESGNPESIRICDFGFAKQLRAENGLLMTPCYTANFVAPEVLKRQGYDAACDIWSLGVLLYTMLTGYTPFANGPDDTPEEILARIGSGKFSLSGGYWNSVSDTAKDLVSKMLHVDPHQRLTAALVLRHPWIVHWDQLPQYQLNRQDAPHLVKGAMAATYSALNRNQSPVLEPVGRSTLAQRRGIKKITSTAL
Chain of Platelet-derived growth factor receptor beta (Homo sapiens) (P09619 whole entry): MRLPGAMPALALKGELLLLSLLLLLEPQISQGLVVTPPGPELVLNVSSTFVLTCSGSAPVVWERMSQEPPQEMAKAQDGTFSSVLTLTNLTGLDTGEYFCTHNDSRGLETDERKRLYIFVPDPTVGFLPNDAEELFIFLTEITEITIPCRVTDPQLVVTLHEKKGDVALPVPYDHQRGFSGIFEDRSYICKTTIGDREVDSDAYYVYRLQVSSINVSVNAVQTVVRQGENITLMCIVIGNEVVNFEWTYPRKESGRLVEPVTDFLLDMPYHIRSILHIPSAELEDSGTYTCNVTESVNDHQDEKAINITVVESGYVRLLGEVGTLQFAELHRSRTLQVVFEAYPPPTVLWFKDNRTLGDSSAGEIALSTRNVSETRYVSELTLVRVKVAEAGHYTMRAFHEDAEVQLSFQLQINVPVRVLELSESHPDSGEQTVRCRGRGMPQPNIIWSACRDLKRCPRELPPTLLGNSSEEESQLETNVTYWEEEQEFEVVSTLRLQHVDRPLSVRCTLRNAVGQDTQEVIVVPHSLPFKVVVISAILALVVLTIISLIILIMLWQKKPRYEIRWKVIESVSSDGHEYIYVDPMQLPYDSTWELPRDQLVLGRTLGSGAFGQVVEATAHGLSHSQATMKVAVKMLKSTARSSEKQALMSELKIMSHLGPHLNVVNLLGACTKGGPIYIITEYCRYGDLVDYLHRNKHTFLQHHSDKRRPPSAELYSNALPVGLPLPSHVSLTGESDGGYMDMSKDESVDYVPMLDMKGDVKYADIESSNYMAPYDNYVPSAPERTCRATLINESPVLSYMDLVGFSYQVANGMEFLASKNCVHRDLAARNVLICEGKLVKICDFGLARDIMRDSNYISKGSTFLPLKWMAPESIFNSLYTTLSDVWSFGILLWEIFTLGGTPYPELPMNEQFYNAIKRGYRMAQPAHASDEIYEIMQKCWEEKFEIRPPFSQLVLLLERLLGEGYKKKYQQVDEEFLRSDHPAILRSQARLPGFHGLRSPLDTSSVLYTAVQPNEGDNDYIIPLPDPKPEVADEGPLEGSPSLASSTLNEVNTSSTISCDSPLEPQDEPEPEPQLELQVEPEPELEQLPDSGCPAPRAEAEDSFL
Chain of Rho-associated protein kinase 2 (Homo sapiens) (O75116 whole entry, looked up): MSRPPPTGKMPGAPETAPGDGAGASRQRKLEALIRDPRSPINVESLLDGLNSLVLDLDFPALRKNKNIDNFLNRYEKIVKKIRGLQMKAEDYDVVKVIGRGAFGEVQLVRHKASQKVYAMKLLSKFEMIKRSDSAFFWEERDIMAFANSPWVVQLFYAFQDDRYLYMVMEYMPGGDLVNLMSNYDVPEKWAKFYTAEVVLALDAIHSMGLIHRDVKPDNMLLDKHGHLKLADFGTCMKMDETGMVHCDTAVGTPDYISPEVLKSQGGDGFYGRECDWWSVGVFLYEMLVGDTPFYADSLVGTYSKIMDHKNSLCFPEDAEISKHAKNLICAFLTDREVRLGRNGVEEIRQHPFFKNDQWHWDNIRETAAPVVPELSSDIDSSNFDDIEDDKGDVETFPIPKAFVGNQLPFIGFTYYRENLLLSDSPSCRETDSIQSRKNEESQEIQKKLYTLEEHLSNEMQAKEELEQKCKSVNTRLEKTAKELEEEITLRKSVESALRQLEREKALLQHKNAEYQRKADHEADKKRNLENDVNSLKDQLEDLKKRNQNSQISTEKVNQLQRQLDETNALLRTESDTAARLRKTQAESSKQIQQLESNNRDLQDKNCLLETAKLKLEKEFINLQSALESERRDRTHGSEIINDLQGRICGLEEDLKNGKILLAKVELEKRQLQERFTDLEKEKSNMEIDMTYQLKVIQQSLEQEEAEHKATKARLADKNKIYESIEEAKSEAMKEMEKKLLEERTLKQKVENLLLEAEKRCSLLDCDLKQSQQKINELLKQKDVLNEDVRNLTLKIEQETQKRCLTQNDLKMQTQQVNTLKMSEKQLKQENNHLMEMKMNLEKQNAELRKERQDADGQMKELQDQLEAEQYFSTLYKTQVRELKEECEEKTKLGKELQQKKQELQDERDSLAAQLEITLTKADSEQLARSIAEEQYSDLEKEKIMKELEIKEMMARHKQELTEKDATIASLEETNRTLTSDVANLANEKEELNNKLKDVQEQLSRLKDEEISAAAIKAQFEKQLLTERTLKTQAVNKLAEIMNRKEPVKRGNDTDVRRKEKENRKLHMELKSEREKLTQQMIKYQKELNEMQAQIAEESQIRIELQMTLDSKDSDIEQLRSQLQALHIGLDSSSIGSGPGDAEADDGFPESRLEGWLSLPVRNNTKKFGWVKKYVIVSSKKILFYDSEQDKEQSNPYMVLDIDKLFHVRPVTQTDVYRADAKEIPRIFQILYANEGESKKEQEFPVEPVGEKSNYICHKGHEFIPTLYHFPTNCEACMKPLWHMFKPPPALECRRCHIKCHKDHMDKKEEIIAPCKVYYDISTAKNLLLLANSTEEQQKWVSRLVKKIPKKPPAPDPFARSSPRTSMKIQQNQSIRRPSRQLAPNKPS

For the compound `Cc1cc(C(=O)N2CCN(c3ncnc4c3CN(Cc3ccccc3)CC4)CC2)c(C)n1C`, the inhibition (usually the relative decrease from the control value, in per cent) came out at 0% in experiment [1]; 0% in experiment [2]; 0% in experiment [3]; 3% in experiment [4]; 7% in experiment [5]; 0% in [6]. For the same compound, the inhibition was 0% in experiment [7]; 0% in experiment [8]; 6% in experiment [9]; 0% in experiment [10]; 0% in [11]; 0% in experiment [12]. The inhibition in [13] was 0%; in experiment [14], 2%; in experiment [15], 0%; in experiment [16], 5%; in experiment [17] it was 0%; in experiment [18], 0%. Also, the inhibition came out at 3% in experiment [19] and 0% in experiment [20].

`O=C(NC[C@@H]1CCCO1)c1cccc(Nc2nccc(Nc3ccc4ncsc4c3)n2)c1`: the inhibition in [1] came to 36%; in [2], 9%; in experiment [3], 1%; in [4] it was 45%; in experiment [5] it was 23%; in [6], 34%. The inhibition in experiment [7] amounted to 83%; in experiment [8], 0%; in [9], 30%; in experiment [10] it was 1%; in [11] it was 94%; in experiment [12] it was 3%. Besides, the inhibition was found to be 19% in experiment [13]; 13% in [14]; 11% in experiment [15]; 98% in experiment [16]; 95% in [17]; 90% in [18]. Further, the inhibition in experiment [19] stood at 2%; in experiment [20], 84%.

Take `Clc1ccc2sc(CN3CCN(c4ncnc5c4CN(Cc4ccccc4)CC5)CC3)cc2c1`: the inhibition was 16% in [1]; 5% in experiment [2]; 8% in [3]; 10% in experiment [4]; 11% in [5]; 13% in experiment [6]. Moreover, the inhibition in experiment [7] amounted to 0%; in [8], 0%; in experiment [9] it was 2%; in experiment [10], 1%; in [11], 3%; in experiment [12], 3%. Besides, the inhibition came out at 0% in experiment [13]; 0% in experiment [14]; 0% in [15]; 5% in experiment [16]; 6% in [17]; 6% in [18]. Further, the inhibition was determined as 5% in [19] and 0% in experiment [20].

In the case of `COC[C@@H]1CCCN1C(=O)[C@@H]1CCCN1c1cc(Nc2cccc(OC)c2)nc(N)n1`, the inhibition in experiment [1] was determined as 2%; in experiment [2] it was 5%; in [3], 5%; in experiment [4], 9%; in [5] it was 9%; in experiment [6], 9%. Besides, the inhibition in experiment [7] turned out to be 5%; in experiment [8], 0%; in experiment [9], 0%; in experiment [10] it was 2%; in experiment [11], 0%; in experiment [12], 0%. Also, the inhibition was determined as 0% in [13]; 0% in [14]; 5% in experiment [15]; 4% in experiment [16]; 0% in experiment [17]; 8% in experiment [18]. Moreover, the figures for the inhibition in experiment [19] and in [20] were 1% and 0%, respectively.

For the compound `Cc1cccc(N(C)c2cc(N3CCN(C(=O)Cc4c[nH]c5ccccc45)CC3)ncn2)c1`, the inhibition in experiment [1] is 3%; in experiment [2] it was 0%; in experiment [3] it was 0%; in [4], 3%; in experiment [5] it was 7%; in [6], 2%. The inhibition in [7] worked out at 0%; in experiment [8], 0%; in [9], 2%; in experiment [10] it was 0%; in [11], 9%; in [12], 3%. The inhibition in experiment [13] worked out at 0%; in experiment [14] it was 0%; in experiment [15], 0%; in experiment [16] it was 1%; in [17] it was 5%; in [18], 24%. The inhibition in [19] was found to be 4%; in experiment [20], 0%.

Consider `Cc1cccc(N(C)c2cc(Nc3ccc(CC(=O)Nc4ccc5ncsc5c4)cc3)ncn2)c1`, for which the inhibition in experiment [1] was 0%; in experiment [2], 0%; in experiment [3], 0%; in experiment [4], 0%; in [5] it was 18%; in [6], 23%. The inhibition in [7] came to 0%; in experiment [8], 0%; in experiment [9], 5%; in experiment [10], 3%; in experiment [11] it was 7%; in experiment [12], 1%. Moreover, the inhibition in experiment [13] stood at 22%; in experiment [14] it was 0%; in experiment [15], 0%; in experiment [16], 48%; in experiment [17], 19%; in [18], 24%. The values for the inhibition in experiment [19] and in experiment [20] were 1% and 0%, respectively.

Take `COC[C@@H]1CCCN1C(=O)C1CCCN1c1cc(Nc2cccc(Br)c2)ncn1` (stereo not given in full): the inhibition in experiment [1] stood at 0%; in experiment [2], 0%; in [3], 0%; in experiment [4], 1%; in experiment [5] it was 3%; in [6], 8%. Further, the inhibition turned out to be 0% in experiment [7]; 0% in [8]; 5% in experiment [9]; 0% in experiment [10]; 0% in experiment [11]; 0% in [12]. For the same compound, the inhibition is 0% in experiment [13]; 3% in experiment [14]; 0% in [15]; 6% in experiment [16]; 0% in experiment [17]; 5% in experiment [18]. Besides, the values for the inhibition in [19] and in experiment [20] were 2% and 0%, respectively.

Take `Cc1cccc(Nc2ncnc3c2CN(C(=O)c2ccc(N(C)C)c4ccccc24)CC3)c1`: the inhibition stood at 19% in [1]; 0% in [2]; 0% in experiment [3]; 4% in experiment [4]; 0% in experiment [5]; 8% in experiment [6]. Besides, the inhibition in experiment [7] is 3%; in experiment [8], 0%; in [9], 2%; in experiment [10] it was 0%; in experiment [11] it was 0%; in experiment [12], 0%. The inhibition in experiment [13] was determined as 1%; in [14] it was 2%; in [15], 0%; in experiment [16] it was 10%; in [17], 0%; in [18], 3%. The inhibition is 3% in [19] and 0% in experiment [20].
